Experimental data reported in ChEMBL document CHEMBL1125594 (J Med Chem, 1991).

Columns and labels:
Nucleic Acid [1] = assay: Antitumor potency on human breast MCF-7 cell lines.; type: functional, cell-based; details: MCF7
How it was run: (§1)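 Human lines kept in RPMI-1640 with 5% FBS, L-glutamine and penicillin/streptomycin; seeded as single-cell suspensions at 2000 (MCF-7), 500 (WiDr) or 750 (2780) cells/well. Drugs in DMSO, serially diluted in PBS pH 7.4 in half-log steps, were added on day 2 (final DMSO ≤0.1%). Exposure 6 days at 37 °C, 5% CO2. MTT was added for 4 h, formazan dissolved in DMSO, A570 read as % of untreated control. 6 wells per concentration, ≥2 assays, IC50s averaged.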

Nucleic Acid [2] = assay: Antitumor potency on human ovarian 2780 cell lines.; type: functional; how it was run: as §1
Nucleic Acid [3] = assay: Antitumor potency on human colon WIDR cell lines.; type: functional, cell-based; how it was run: as §1
P388 = assay: Antitumor potency on P388 leukemia cells in culture; type: functional, cell-based; details: Mus musculus
How it was run: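 P388 cells (ATCC CCL-46) plated as a single-cell suspension at 300 cells/well. Drugs in DMSO, serially diluted in PBS pH 7.4 in half-log steps, were added on day 1 (final DMSO ≤0.1%). Exposure 6 days at 37 °C, 5% CO2. MTT was added for 4 h, formazan dissolved in DMSO, absorbance read at 570 nm as % of untreated control. 6 wells per concentration, ≥2 assays, IC50 averaged.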

Mus musculus = organism: Mus musculus; assay: Minimum effective dose was measured against P388 leukemia in mice.; type: functional

Row | SMILES | IC50 (Nucleic Acid [1]) [nM] | IC50 (Nucleic Acid [2]) [nM] | IC50 (Nucleic Acid [3]) [nM] | IC50 (P388) [nM] | MED (Mus musculus)
1 | CO[C@@]12C(COC(N)=O)C3=C(C(=O)C(C)=C(Nc4ccccc4)C3=O)N1CC1NC12 (some centres undefined) | 1.32 | 2.6 | 1.09 | 1.71 | –
2 | CO[C@@]12C(COC(N)=O)C3=C(C(=O)C(C)=C(OCCOc4ccccc4)C3=O)N1CC1NC12 (some centres undefined) | 0.72 | 0.16 | 0.12 | 0.082 | 3.5 µmol/kg
3 | CO[C@@]12C(COC(N)=O)C3=C(C(=O)C(C)=C(OCCSc4ccccc4)C3=O)N1CC1NC12 (some centres undefined) | 1.4 | 0.53 | 0.15 | 1.21 | 6.73
4 | CO[C@@]12C(COC(N)=O)C3=C(C(=O)C(C)=C(OCCOCCO)C3=O)N1CC1NC12 (some centres undefined) | 80.6 | 36.6 | 25.8 | 18.7 | 0.3 µmol/kg
5 | CO[C@@]12C(COC(N)=O)C3=C(C(=O)C(C)=C(Nc4ccc(F)cc4)C3=O)N1CC1NC12 (some centres undefined) | 1.77 | 3.03 | 1.63 | 3.03 | –
6 | C#CCNC1=C(C)C(=O)C2=C(C1=O)C(COC(N)=O)[C@@]1(OC)C3NC3CN21 (some centres undefined) | 4.4 | 2.1 | 3.9 | 9.7 | –
7 | CO[C@@]12C(COC(N)=O)C3=C(C(=O)C(C)=C(NCCCO)C3=O)N1CC1NC12 (some centres undefined) | 132 | 76.4 | 102 | 459 | –
8 | CO[C@@]12C(COC(N)=O)C3=C(C(=O)C(C)=C(Nc4nc(C)cs4)C3=O)N1CC1NC12 (some centres undefined) | 3.13 | 1.74 | 1.32 | 0.5 | –
9 | CO[C@@]12C(COC(N)=O)c3c(O)c(/N=C4\C=CC(=O)C(I)=C4)c(C)c(O)c3N1CC1NC12 (some centres undefined) | 16.3 | 29 | 6.52 | – | –
10 | CO[C@@]12C(COC(N)=O)C3=C(C(=O)C(C)=C(OCC4CCC4)C3=O)N1CC1NC12 (some centres undefined) | 0.21 | 0.27 | 0.19 | 0.41 | 0.99 µmol/kg
11 | CO[C@@]12C(COC(N)=O)c3c(O)c(N=C4C=CC(=O)C=C4)c(C)c(O)c3N1CC1NC12 (some centres undefined) | 16.9 | 16.4 | 6.3 | 5.86 | –
12 | CO[C@@]12C(COC(N)=O)c3c(O)c(/N=C4/C=CN=N4)c(C)c(O)c3N1CC1NC12 (some centres undefined) | 72.4 | 38.5 | 13 | 15.5 | –
13 | CO[C@@]12C(COC(N)=O)C3=C(C(=O)C(C)=C(OC4CC4)C3=O)N1CC1NC12 (some centres undefined) | 1.12 | 0.56 | 0.21 | 0.63 | 0.13 µmol/kg
14 | CO[C@@]12C(COC(N)=O)c3c(O)c(/N=C4\C=CC(=O)C([N+](=O)[O-])=C4)c(C)c(O)c3N1CC1NC12 (some centres undefined) | 22.7 | 10.8 | 25.5 | – | –
15 | CO[C@@]12C(COC(N)=O)C3=C(C(=O)C(C)=C(Nc4ccc(I)cc4)C3=O)N1CC1NC12 (some centres undefined) | 2.84 | 1.6 | 0.63 | 1.62 | –
16 | CO[C@@]12[C@H](COC(N)=O)C3=C(C(=O)C(C)=C(N)C3=O)N1C[C@@H]1N[C@@H]12 [MITOMYCIN] | 32.2 | 14.8 | 13 | 50.8 | –
17 | COC1=C(C)C(=O)C2=C(C1=O)[C@@H](COC(N)=O)[C@@]1(OC)[C@H]3N[C@H]3CN21 [MITOMYCIN A] | 0.63 | 0.22 | 0.052 | 0.24 | 0.14 µmol/kg
18 | CO[C@@]12C(COC(N)=O)c3c(O)c(N=C4C=CC(=N)C=C4)c(C)c(O)c3N1CC1NC12 (some centres undefined) | 13.1 | 50 | 28.8 | 18.8 | –
19 | CO[C@@]12C(COC(N)=O)C3=C(C(=O)C(C)=C(Nc4ccc(Br)cc4)C3=O)N1CC1NC12 (some centres undefined) | 2.66 | 1.84 | 1.19 | 1.92 | –
20 | CO[C@@]12C(COC(N)=O)C3=C(C(=O)C(C)=C(NCCc4ccco4)C3=O)N1CC1NC12 (some centres undefined) | 36.6 | 59.5 | 40.3 | 26.6 | –
21 | CO[C@@]12C(COC(N)=O)C3=C(C(=O)C(C)=C(Nc4ccc5[nH]ccc5c4)C3=O)N1CC1NC12 (some centres undefined) | 1.1 | 3.1 | 1.07 | – | –
22 | CO[C@@]12C(COC(N)=O)C3=C(C(=O)C(C)=C(Nc4cccc(I)c4)C3=O)N1CC1NC12 (some centres undefined) | 1.87 | 1.68 | 0.21 | 1.42 | –
23 | COCCOCCOC1=C(C)C(=O)C2=C(C1=O)C(COC(N)=O)[C@@]1(OC)C3NC3CN21 (some centres undefined) | 8.22 | 4.57 | 4.57 | 4.1 | 0.11 µmol/kg
24 | CO[C@@]12C(COC(N)=O)C3=C(C(=O)C(C)=C(OCC4CC4)C3=O)N1CC1NC12 (some centres undefined) | 0.51 | 0.45 | 0.16 | 0.31 | 1.03 µmol/kg
25 | CO[C@@]12C(COC(N)=O)C3=C(C(=O)C(C)=C(Nc4ccc([N+](=O)[O-])cc4)C3=O)N1CC1NC12 (some centres undefined) | 1.53 | 0.59 | 0.42 | 0.44 | –
26 | CO[C@@]12C(COC(N)=O)C3=C(C(=O)C(C)=C(OCCO)C3=O)N1CC1NC12 (some centres undefined) | 3.69 | 6.85 | 4.22 | 0.71 | 0.017 µmol/kg
27 | CO[C@@]12C(COC(N)=O)C3=C(C(=O)C(C)=C(NCCc4ccccn4)C3=O)N1CC1NC12 (some centres undefined) | 22.8 | 77.4 | 26.2 | 53.5 | –
28 | CO[C@@]12C(COC(N)=O)C3=C(C(=O)C(C)=C(OCCSSCCO)C3=O)N1CC1NC12 (some centres undefined) | 3.92 | 1.36 | 1.48 | 1.87 | 0.026 µmol/kg
29 | CO[C@@]12C(COC(N)=O)C3=C(C(=O)C(C)=C(OCc4ccccc4)C3=O)N1CC1NC12 (some centres undefined) | 1.43 | 0.26 | 0.13 | 0.018 | 0.24 µmol/kg
